Inconclusive results are not listed.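 The calls were made as follows, unless noted: active = RAM network inhibition above 8.4% in each of two replicates, 3 SD over the compound average; inconclusive = above 8.4% inhibition in only one replicate; inactive = 8.4% inhibition or less in each replicate.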
Legend:
[1] = OD615 S. cerevisiae growth inhibition, permissive medium, pilot counter-assay, permissive growth control for S. cerevisiae lifespan shortening project (AID 705;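 active = growth inhibition above 25% in both replicates, a cutoff set 3 SD above the mean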); details: OD615, 24 h, at 10 µM, stronger effect = higher value
Method in brief: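 assay system = Saccharomyces cerevisiae strain carrying genetically modified DeaD replicative-lifespan system | medium = SC raffinose/galactose permissive medium | dosing = 10 µM single dose, 0.25% DMSO | schedule = 24 h compound exposure at 30 °C after 4 h pre-growth | measured by = OD at 615 nm | read-out basis = growth inhibition from lowered OD615 after 24 h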

[2] = Restrictive medium S. cerevisiae growth inhibition, OD615, pilot screen of yeast lifespan reduction project, restrictive growth control (AID 706;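 active = growth inhibition above a set limit, 3 SD over mean compound inhibition, in both replicates, cut at about 43% in these data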;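 also: modified DeaD lifespan yeast strain shifted to restrictive glucose medium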); details: OD615, 48 h, at 10 µM, stronger effect = higher value
Method in brief: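 Buffer or medium: CSMM-D glucose medium. Material: genetically modified Saccharomyces cerevisiae, DeaD replicative lifespan assay strain. Times: 48 h compound exposure at 30 °C. Measured by: optical density at 615 nm.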

[3] = viability gain of MRP-1-high H69AR cells under doxorubicin, pilot screen, MRP-1 activator project, CellTiter-Glo, duplicate (AID 807;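 active = viability increase at or above a cutoff of the median across tested compounds plus 3 SD, cut at about 8.5% in these data, passing the limit was not always enough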;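 also: compound pretreatment 18-22 h then 72 h combined with doxorubicin; 0% = doxorubicin alone and 100% = vehicle without doxorubicin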); details: H69AR viability with doxorubicin, CellTiter-Glo luminescence; at 10 µM; stronger effect = higher value
[4] = growth suppression of beta-catenin knockout HCT116, pilot screen, human colon tumor cells (AID 823;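 active = cell viability at or below a set limit in both duplicate runs, the limit being the all-compound median minus 4 SD, cut at about 23% in these data, passing the limit was not always enough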;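 also: 0% = wells killed by 20 µM Hyamine and 100% = untreated DMSO cell wells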); details: CellTiter-Glo, 60 h, at 10 µM, stronger effect = lower value
[5] = growth suppression of PTEN-deleted HCT116, pilot screen, cell-based, HCT116 clonal line, CellTiter-Glo (AID 824;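 active = viability at or below 27.92% in each of two runs, the all-compound median minus 4 SD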;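 also: 0% = 20 µM Hyamine control and 100% = vehicle cell control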); details: 60 h, at 10 µM, stronger effect = lower value
[6] = inhibitors of the yeast RAM network, pilot screen, dse1pr::URA3 reporter, 5-FOA selection (AID 869;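 active = inhibition over a set limit, the all-compound mean plus 3 SD, in both replicate runs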;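 also: 0% = DMSO wells with no growth and 100% = 10 µM 1-NA-PP1 with full growth; RAM network block rescues cells from 5-FOA so hits raise OD615 growth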); details: S. cerevisiae dse1pr::URA3 5-FOA growth, OD615, 2 d; at 10 µM; stronger effect = higher value; strain carries analog-sensitive mutant Cbk1 kinase
[7] = RAM signaling pathway blockade in yeast – S. cerevisiae, Pdr1DBD-CYC8 efflux-inhibited sensitized strain, primary screen (AID 1298);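 also: 0% = DMSO untreated cells without growth and 100% = 10 µM 1-NA-PP1 full growth; higher means more yeast growth rescued from 5-FOA killing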; details: S. cerevisiae cbk1-as DSE1-URA3 strain, 5-FOA growth OD615, 2 d; at 50 µM; stronger effect = higher value

O=C(O)CCC(=O)N1CCc2cc(S(=O)(=O)N3CC=C(c4ccccc4)CC3)ccc21
inactive: growth inhibition [1] 5.99% | growth inhibition [2] 4.92% | viability increase [3] -2.14% | viability [4] 104% | viability [5] 93.9% | inhibition [6] 3.79% | RAM network inhibition [7] 7.9%

CC(=O)N1c2ccccc2C(=O)C1N1CCCCC1 (stereo not drawn)
inactive: growth inhibition [1] -3.63% | growth inhibition [2] -9.52% | viability increase [3] -3.42% | viability [4] 93.1% | viability [5] 84.4% | inhibition [6] 0.985% | RAM network inhibition [7] -1.19%

O=C1CC(N2CCN(c3nc4ccccc4s3)CC2)C(=O)N1c1ccc(F)cc1 (stereo not drawn)
inactive: growth inhibition [1] 0.4% | growth inhibition [2] 0.52% | viability increase [3] 6.28% | viability [4] 88.7% | viability [5] 94.3% | inhibition [6] 1.54% | RAM network inhibition [7] 3.67%

O=C(CCS(=O)(=O)c1cccs1)NC1CCCCCC1
inactive: growth inhibition [1] -2.95% | growth inhibition [2] -4.64% | viability increase [3] -0.19% | viability [4] 94.6% | viability [5] 92.7% | inhibition [6] 1.29% | RAM network inhibition [7] 5.23%

COCCOC(=O)C1=C(C)NC2=C(C(=O)CC(C)(C)C2)C1c1ccc(N(C)C)cc1 (stereo not drawn)
inactive: growth inhibition [1] -16.1% | growth inhibition [2] -21.2% | viability increase [3] -0.49% | viability [4] 97.4% | viability [5] 98.3% | inhibition [6] -0.03% | RAM network inhibition [7] 3.6%

CCCCCCNC(=O)C(C(=O)OCC)C1CCCCC1 (stereo not drawn)
inactive: growth inhibition [1] -4.1% | growth inhibition [2] -1.5% | viability increase [3] -1.52% | viability [4] 84% | viability [5] 82.2% | inhibition [6] 0.15% | RAM network inhibition [7] 3.88%

CC1CC(C)CN(S(=O)(=O)c2cccc3cccnc23)C1 (stereo not drawn)
inactive: growth inhibition [1] -4.23% | growth inhibition [2] -6.44% | viability increase [3] -4.51% | viability [4] 87.9% | viability [5] 94.9% | inhibition [6] -0.45% | RAM network inhibition [7] 1.83%

CCOc1ccc(Cn2nnc(C(=O)NCc3ccccc3)c2N)cc1
inactive: growth inhibition [1] 2.25% | growth inhibition [2] 3.87% | viability increase [3] 2.17% | viability [4] 93.2% | viability [5] 85.5% | inhibition [6] 0.395% | RAM network inhibition [7] 3.74%

COC(=O)c1ccccc1NC(=O)c1cc(C2CC2)on1
inactive: growth inhibition [1] -8.38% | growth inhibition [2] 4.01% | viability increase [3] -3.29% | viability [4] 91.5% | viability [5] 90.8% | inhibition [6] 1.4% | RAM network inhibition [7] 5.95%

O=C(O)CC1Sc2ccccc2NC1=O (stereo not drawn)
inactive: growth inhibition [1] -7.26% | growth inhibition [2] 0.575% | viability increase [3] -1.79% | viability [4] 90.2% | viability [5] 96% | inhibition [6] 1.49% | RAM network inhibition [7] 4.47%

COC(=O)c1c(N2C(=O)CCC2=O)sc2c1CCCC2
inactive: growth inhibition [1] -1.48% | growth inhibition [2] 0.535% | viability increase [3] -2.89% | viability [4] 102% | viability [5] 93.4% | inhibition [6] 1.26% | RAM network inhibition [7] -1.57%

CCN(CCNC(=O)C1CCCN(S(=O)(=O)c2cnc[nH]2)C1)c1ccccc1 (stereo not drawn)
inactive: growth inhibition [1] -0.145% | growth inhibition [2] -6.85% | viability increase [3] -0.77% | viability [4] 106% | viability [5] 101% | inhibition [6] 0.775% | RAM network inhibition [7] 3.46%

CCc1ccccc1S(=O)(=O)Cc1ccc(C(=O)NCc2ccc3c(c2)OCO3)o1
inactive: growth inhibition [1] -12% | growth inhibition [2] -13.8% | viability increase [3] -2.5% | viability [4] 95.7% | viability [5] 91.1% | inhibition [6] 1.87% | RAM network inhibition [7] 7.83%

Cc1cc(C)n(S(=O)(=O)c2cccc(Cl)c2Cl)n1
inactive: growth inhibition [1] -2.69% | growth inhibition [2] -0.205% | viability increase [3] -1.97% | viability [4] 96.8% | viability [5] 93.6% | inhibition [6] 0.73% | RAM network inhibition [7] 2.28%

CCOC(=O)CCc1n[nH]c(=O)[nH]c1=O
inactive: growth inhibition [1] -3.33% | growth inhibition [2] 5.9% | viability increase [3] -0.23% | viability [4] 102% | viability [5] 104% | inhibition [6] 1.46% | RAM network inhibition [7] 0%

CC1=C(C(=O)OC2CCCCCCC2)C(c2ccc(O)cc2)NC(=O)N1 (stereo not drawn)
inactive: growth inhibition [1] -3.17% | growth inhibition [2] 4.04% | viability increase [3] -0.32% | viability [4] 73.8% | viability [5] 72% | inhibition [6] 1.85% | RAM network inhibition [7] 3.65%

CC1(C)CC(=O)C=C(NCCCNC2CCCCC2)C1
inactive: growth inhibition [1] -9.9% | growth inhibition [2] -7.88% | viability increase [3] -2.17% | viability [4] 96.5% | viability [5] 93% | inhibition [6] 0.125% | RAM network inhibition [7] 1.72%

O=C1N/C(=N/c2ccccn2)SC1Cc1ccccc1 (stereo not drawn)
inactive: growth inhibition [1] 0.405% | growth inhibition [2] 1.97% | viability increase [3] 0.48% | viability [4] 102% | viability [5] 93.6% | inhibition [6] 3.98% | RAM network inhibition [7] 6.35%

O=C(c1cc(-c2cccs2)on1)N1CCCc2ccccc21
inactive: growth inhibition [1] -2.66% | growth inhibition [2] -4.53% | viability increase [3] -3.09% | viability [4] 103% | viability [5] 103% | inhibition [6] 2.58% | RAM network inhibition [7] -0.52%

CCCCn1c(C(C)NC(=O)CCC)nc2ccccc21 (stereo not drawn)
inactive: growth inhibition [1] -1.25% | growth inhibition [2] -0.375% | viability increase [3] 1.35% | viability [4] 86.2% | viability [5] 91% | inhibition [6] 0.88% | RAM network inhibition [7] 7.23%

COc1ccccc1-c1cc(N)n(S(=O)(=O)c2ccc(F)c(C)c2)n1
inactive: growth inhibition [1] -9.16% | growth inhibition [2] -5.82% | viability increase [3] -3.08% | viability [4] 55% | viability [5] 64% | inhibition [6] 4.39% | RAM network inhibition [7] 3.97%

COc1cccc(NC(=O)c2ccncc2)c1
inactive: growth inhibition [1] -9.44% | growth inhibition [2] -11% | viability increase [3] -3.81% | viability [4] 94.3% | viability [5] 100% | inhibition [6] 1.18% | RAM network inhibition [7] 4.2%

CC12CN3CC(C)(CN(C1)C3c1ccc(Br)cc1)C2=O (stereo not drawn)
inactive: growth inhibition [1] -1.9% | growth inhibition [2] 3.54% | viability increase [3] -2.12% | viability [4] 95.2% | viability [5] 96.9% | inhibition [6] 0.265% | RAM network inhibition [7] 0.82%

Cc1ccc(CC2S/C(=C(/C#N)C(=O)NCc3ccco3)N(c3ccccc3)C2=O)cc1 (stereo not drawn)
inactive: growth inhibition [1] 1.42% | growth inhibition [2] 2.41% | viability increase [3] -7.76% | viability [4] 45% | viability [5] 60.6% | inhibition [6] 0.44% | RAM network inhibition [7] 1.64%
